Measurements taken from the EternaBench riboswitch data.

Test system: MS2 coat protein
Assay: apparent Kd, MS2 coat protein; higher = weaker binding; RNA-MaP array; FMN 200 µM where present
Method in brief: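 The apparent Kd comes from binding curves fitted cluster by cluster, filtered, and summarised as a median. Those curves followed SNAP-549-labelled MS2 coat protein from 0.7 or 1.5 nM, doubling to 3 µM, on Illumina sequencing-chip clusters where stalled E. coli RNA polymerase had transcribed the designs, without and then with constant ligand. The buffer was 100 mM Tris-HCl pH 7.5, 80 mM KCl, 4 mM MgCl2, BSA, DTT, yeast tRNA and Tween-20, and green signal was normalised to red-channel RNA signal and control-cluster median Fmax.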

[1] = designed as: ON switch for flavin mononucleotide, no ligand
[2] = ligand present: flavin mononucleotide, designed as: ON switch for flavin mononucleotide
[3] = designed as: OFF switch for flavin mononucleotide, no ligand
[4] = ligand present: flavin mononucleotide, designed as: OFF switch for flavin mononucleotide

Sequence	apparent Kd [1] [nM]	apparent Kd [2] [nM]	apparent Kd [3] [nM]	apparent Kd [4] [nM]
GCCAUCACAUGAGGAUAUGCUCCCGUUUCGGGAGCAGAAGGCAUGUCAUAAGACAUGAGGAUCACCCAUGUAGUUAAGAUGGCA	375	13.3		
CAAAUCUGAGGAUAUCGAUAUUUGUACAUGAGGAUCACCCAUGUCCUAUUUAUAAAAUCCCGAGAAGGCAGUGUAU			14.6	22.9
ACGGAACAUGAGGAUCACCCAUGUAUCCGAAAUAUGGACUCACAGGAUAUCCAGAGUUGCCAAUCGGAGAAGGGUGACUCCAGA	12.8	9.91		
AAAAUACAUGAGGAUCACCCAUGUUAGGAUAUGCAAAGCCCAGUUAGCUUUUGGGUAGGUAGAAGGGACGGGUA			23.4	20.2
CCGCAAAUGUAGGAUAUCGUAUCGGAUACGAUACGAGAAGGGCAUACAUGAGGAUCACCCAUGUGUCCUAGCGG			14.6	15.7
UUUUUAGCAGGAUAUAUCCACGACCACAUGAGGAUCACCCAUGUGGCCGCUUGAGGUUGUAUAGAAGGGCUUUUUU			14	14.8
AAUUAUAUACAGAAGGAGUUAUUUAGAGGAUUACUAGGAUAUGUUCACAUGAGGAUCACCCAUGUCAUAUUGGGAUUUAUUAUU			18	24
CUUAUACAUGAGGAUCACCCAUGUUAGGAUAUUCGCCCGCAUUGGAAGUCCGGUCUUGGAAGAAGGAACGUGGG			36.8	59.1
UUUUUAUUUAUAGGAUAUGGAAACAUGAGGAUCACCCAUGUAUGAUAAGAUAAAUUAUGAUAUGGCCAGAAGGAUAUUAUUUUU	31	34.8		
ACAUGAGACUAAGGAUAUGGUGUACCUACAUGUGACAUGAGGAUCACCCAUGUGGUAAGUAUGACUCAGAAGGUAGAGAUAUGU	414	37.2		
GAUAGAGAGCAGGAUAUCAUAGAAAUGUAUGAAUGAGAAGGGCUCACAUGAGGAUCACCCAUGUGGUCCUAGAU			25.8	236
GGGUACAUCGGAGGAUAUCAUGUAAAUACAUGAGGAUCACCCAUGUCGAUGGAGACAUCGGAGAUUGAGAAGGCCGAUGUACAG	146	8.38		
UUAUUUUGUCAAGGAUAUGUAGUAUUGAUCUGAAAACAUGAGGAUCACCCAUGUAUAUGGUGGGAACAGAAGGUGAAUGUUGAA			658	845
AACCUAUUACAGAAGGCCAGCUACAUGAGGAUCACCCAUGUCGAGUCAUGGAGGAUAUGUAGUAAUUCACUCACAGAUGAGUAC	28.9	5.78		
UUUACAUGAGGAUCACCCAUGUCUGUCACCCAUGUGUGCAAUCAGGAUAUGAUCUCAAGAAUGAAUUAGAAGGGAUAACAUGAG	182	194		
UCAGUAGAGUCAGGAUAUACGAAAGGCGAUCCAUACAUGAGGAUCACCCAUGUAGAAGGGACUCUACUGUAAGUCGGAAACGAC			309	21.9
AACCAACAUGAGGAUCACCCAUGUCAACCCAAGGCAGGAUAUGCGAGAAUAACAAUGGGAGCAGAAGGGCCGACCU	110	54.9		
CACAAAUGGCAGAAGGGACGGACGAUAGUGUAGUCAGGAUAUGCAAAUAGGUAUGGACAUGAGGAUCACCCAUGUCCGUCCUUU		5.27		
CAGCGAUAGCUGAAUGGUACAUGGGAGGAUAUGGGUUGACAUGAGGAUCACCCAUGUAAAUAAUACUAGAAGGCCCAUGUACCU	191	9.38		
GUUGUGUGAGGAUAUGCCUGGCCGUGUGGCCGGUUUGGGUGGCAGAAGGUACAUGAGGAUCACCCAUGUACGGG			105	107
CCUCGACAUGAGGAUCACCCAUGUCAGGAUAUUGUGUUUCGGGUUUUUUACCGUUAGGCAAGAAGGGAUGUGUG			29.2	40.2
UUGAUUAGAAGUUAACAUGAGGAUCACCCAUGUAUUGGAUCAGAGGAUAUGCAUGUUUGAUAGUAGCAGAAGGCUGAUGGUGGA	53.5	61.6		
GGACGUCACAUUUACAUGAGGAUCACCCAUGUCAAAAGACAUGAGGAUAUGGAUGCGAAACGCAUCCAGAAGGCAUGGACGUCC	286	27.8		
GGGUGGCGUAGAGGAUAUGUGUUACAUGAGGAUCACCCAUGUGCAUAUGAUGUUCGUGUGUGUGUAUAGAAGGCUACGUCGCUA	14.4	17.7		
AAAGCUUCCGCCACAUGAGGAUCACCCAUGUCGUAACCGGGACAGGAUAUCCUCGAUGUAUUUGCGGAGAAGGGUCGCAGGUUA	77.1	147		
GCAGGAUAAGUGAGGAUAUACCUAUGGAUACAUAGGUAGAAGGUACAUGAGGAUCACCCAUGUUCCUCACCUGC			9.54	10.1
UGUAUGGACAGAGGAUAUACGGAUAGGAUCUACUAUCCUCCUUAAAUAACAUGAGGAUCACCCAUGUAGAAGGCUGUCCAUACU			18.6	43.5
CCUCCCUGAGGAUAUCCACCCUCAUACAUGAGGAUCACCCAUGUUCAUCCGUGGCUACCCGGAGAAGGCAGCUCUG			57.8	49.7

Sequence	apparent Kd [1] [nM]	apparent Kd [2] [nM]	apparent Kd [3] [nM]	apparent Kd [4] [nM]
GUUAUAAAGGUAGGAUAUAGUAUUAUAAUUAAAUUAGAAGGAUCUCACAUGAGGAUCACCCAUGUAAGAGGAUCACCCAUGUAU			11.4	8.66
CAUGGAACAUAGGAUAUCUCGCGGCUAGGCUGCAGAGAAGGAUGUACAUGAGGAUCACCCAUGUAUGAUCCAAU			18.9	28.2
CACAUUUUAACAGGAUAUGUAUGGUUGCUUAUUAUUGCAUAUUCAAUUAUUACAGAAGGGUUAUACAUGAGGAUCACCCAUGUG	21	15.5		
GCGUGGUUCUAGAAGGUGCUAGCGAUAAGCUAGCAAGGAUAUAGACAUGAGGAUCACCCAUGUCUUAGUGAAAUGGACACACGC				5.09
UCAACUCCCGUCAGGAUAUGUUGCUCUAGGGAGCAGUAGAAGGGACAUGAGGAUCACCCAUGUUAUCCGUGUAU			17.2	20.6
GCCGAAAAUGUGAGGAUAUACCUAUGGAAACAUAGGUAGAAGGCACAUGAGGAUCACCCAUGUGUCCAAACGGC			19.9	64.6
CGCUCAUUAUAUAAGGAAAGAAUCAGAAGGCGUUACAUGAGGAUCACCCAUGUUUUGUAUAGUAACGAGGAUAUGAUAUGAGCG			18.6	16
GUAGCUACUAUUAUACAUGAGGAUCACCCAUGUUACAUGUGUAAGGAUAUUGAAGUUAUUAUUAUCAAGAAGGUACUAUGCUAC	16.2	9.54		
CGGCGGAAAGGAUAUGCAGUAAUAUCCAAAUGUGGGCCACGACAUGAGGAUCACCCAUGUAGAAGGUUCAGCCG			14.7	13.6
CCGCCAUGAGGAUAUCCAUCUGGAUCAGACUAGAUCCUGAUGGAGAAGGGACAUGAGGAUCACCCAUGUUGCGG			62.8	55.1
UCAUGAUGGAAGAAGGGAGUCGUGCAUGACAACUCAGGAUAUUUCACAUGAGGAUCACCCAUGUCGAAGUAACAAUGUUGAUCA			16.2	56.6
CGCUACUACCAGAAGGACAUGAGGAUCACCCAUGUAGGAUAUGGGUUACACGUUCCUGUGAAUUGUAACGACGCUACGUAUGCG	203	13.4		
CGAUCGUUGCAGAAGGUUAUAAUUUUAUCUACAUGUUUAACAUGAGGAUCACCCAUGUUUUUGAUGAAGGAUAUGCAAGGGUCG			6.88	7.12
AGUGUGAGGCAGGAUAUGCUAUAUGUUCGUAAUGCAGAAGGGUCUACAUGAGGAUCACCCAUGUGUGCGGUUGA			183	523
UCAUAAAUUCGAGGAUAUCGGUGAUAAAGAAGACGAGAAGGCGAUUAGAGAGAGAUGUUUAUAGACAUGAGGAUCACCCAUGUU	30	24.8		
UUAUACAUGAGGAUCUCCCAUGACAUGAGGAUCACCCAUGUGCAGGAUAUACGUGAUAUAAUAUAGUAGAAGGGCAGACUAUAU			119	130
AGAAUUGUAGGAUAUACAUGAGGAUCACCCAUGUGGGAGGUGGAGCAUACAAGACGAGGUAGAAGGACAACGAC			92.3	91.9
UUAUGUCGCGUAGGAUAUCAUUAGAGUUGUAAUUUAAUUGUAAUUUCGAUAUGAGAAGGACGUACACAUGAGGAUCACCCAUGU			17.2	15.3
GGCUACGUUUCGUAGCAGUGUCAUCGAGAAGGCCCUGACAUGAGGAUCACCCAUGUUGUUACAUGGGAGGAUAUCGAUGAUACG	12.1	4.96		
GGAUGACAAAGUCAUCCAAUACGAACAUGAGGAUCACCCAUGUAGGAUAUGCUACAUGAGGAUCACCAGAAGGACAUGUGCCUU			123	135
ACUACUUAGUGAGGAUAUACAUAAUUUAUAACUGUAGAAGGCACAAACCUCAAUACAUGAGGAUCACCCAUGUUUUAUAUCUAU			32.7	46.4
GCAUCCAAUGUGAGGAUAUACCUCUGGAUACAGAGGUAGAAGGCACAUGAGGAUCACCCAUGUUACUAGGAUGC			20.8	44.4
CAUGAGGUAGGAUAUACGAUAAUAUAGGGUAGAUAUAUAACACAUGAGGAUCACCCAUGUAGAAGGACCAGUAG			31.2	57.2
GAUCAACAUGAGGAUCACCCAUGUGAGGAUAUGAUACUAUGUACUUCGGUACAUAGUAUCAGAAGGCAUGUGAA			78.1	111
GUGACUUAUAGAGGAUAUUGACAUGAGGAUCACCCAUGUAUUUGGUAGUGUUCAAUGAAUUCUUGCGAGAAGGCUAUAAGACAC			221	261
GGGUAAAUCGGAGGAUAUCAUGUAAAUACAUGAGGAUCACCCAUGUCGAUGGAGACAUCGGAGAUUGAGAAGGCCGAUGUACCG	175	9.42		
GGAGCACACAUUAACAUGAGGAUCACCCAUGUCAAUAGACAUGAGGAUAUGGAUCCGAAAAGGAUCCAGAAGGCAUGGUGCUCC	130	10		
